Assay results taken from ChEMBL document CHEMBL1143008, “Synthesis and biological evaluation of chiral alpha-aminoanilides with central antinociceptive activity” (2007).

Tests used:
Assay type in all cases: functional
[1] = test system: Mus musculus; assay: Antinociceptive effect in atropine treated Swiss Albino mouse assessed as licking latency at 50 mg/kg, sc by hotplate test; details: route subcutaneous
In short: (§1)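 Antagonist pretreatment before s.c. test compound in male Swiss albino mice: atropine 5 mg/kg i.p., or hemicholinium-3 1 µg per mouse i.c.v. The i.c.v. dose was 5 µL in isotonic saline under ether anaesthesia. Paw-licking latency on a 52.5 °C hot plate was read at each compound's time of maximum effect, compared with saline-saline mice. Cutoff was 45 s.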

[2] = test system: Mus musculus; assay: Antinociceptive activity in sc dosed Swiss Albino mouse by hotplate test
In short: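 Male Swiss albino mice (23-30 g), s.c. dosing. Paw-licking latency on a 52.5 ± 0.1 °C hot plate, read before and up to 60 min after dosing. Mice outside 12-18 s at pretest were excluded; cutoff was 45 s. […] was fitted from the dose-response data with a constrained four-parameter logistic model.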

[3] = test system: Mus musculus; assay: Antinociceptive effect in Swiss Albino mouse assessed as licking latency at 50 mg/kg, sc after 15 mins by hotplate test; details: route subcutaneous
In short: (§2)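 Hot-plate test at 52.5 ± 0.1 °C in male Swiss albino mice (23-30 g) after s.c. dosing. The endpoint was fore- or hind-paw licking, timed before and at intervals up to 60 min. Mice scoring below 12 or above 18 s at pretest were rejected, with a 45 s cutoff. Mean ± SEM.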

[4] = test system: Mus musculus; assay: Effect on motor coordination in Swiss Albino mouse assessed as number of falls from rotarod at 50 mg/kg after 15 mins relative to CMC
In short: (§3)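 Motor coordination of male Swiss albino mice on the rota-rod, counted as number of falls, before dosing and 15, 30 and 45 min after. Each value is the mean of 6-8 mice, compared with vehicle-treated controls.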

[5] = test system: Mus musculus; assay: Effect on motor coordination in Swiss Albino mouse assessed as number of falls from rotarod at 50 mg/kg after 45 mins relative to CMC; in short: as §3
[6] = test system: Mus musculus; assay: Effect on motor coordination in Swiss Albino mouse assessed as number of falls from rotarod at 50 mg/kg after 30 mins relative to CMC; in short: as §3
[7] = test system: Mus musculus; assay: (§4) Antinociceptive effect in Swiss Albino mouse assessed as licking latency at 5 mg/kg, sc after 15 mins by hotplate test; details: route subcutaneous
[8] = test system: Mus musculus; assay: Antinociceptive effect in atropine treated Swiss Albino mouse assessed as licking latency at 30 mg/kg, sc by hotplate test; details: route subcutaneous; in short: as §1
[9] = test system: Mus musculus; assay: Antinociceptive effect in Swiss Albino mouse assessed as licking latency at 30 mg/kg, sc after 15 mins by hotplate test; details: route subcutaneous; in short: as §2
[10] = test system: Mus musculus; assay: Antinociceptive effect in Swiss Albino mouse assessed as licking latency at 15 mg/kg, sc after 15 mins by hotplate test; details: route subcutaneous; in short: as §2
[11] = test system: Mus musculus; assay: Antinociceptive effect in Swiss Albino mouse assessed as licking latency at 10 mg/kg, sc after 15 mins by hotplate test; details: route subcutaneous
[12] = test system: Mus musculus; assay: Antinociceptive effect in atropine treated Swiss Albino mouse assessed as licking latency at 10 mg/kg, sc by hotplate test; details: route subcutaneous; in short: as §1
[13] = test system: Mus musculus; assay: Effect on motor coordination in Swiss Albino mouse assessed as number of falls from rotarod at 10 mg/kg after 45 mins relative to CMC; in short: as §3
[14] = test system: Mus musculus; assay: Effect on motor coordination in Swiss Albino mouse assessed as number of falls from rotarod at 10 mg/kg after 15 mins relative to CMC; in short: as §3
[15] = test system: Mus musculus; assay: Effect on motor coordination in Swiss Albino mouse assessed as number of falls from rotarod at 10 mg/kg after 30 mins relative to CMC; in short: as §3
[16] = test system: Mus musculus; assay: Antinociceptive effect in Swiss Albino mouse assessed as licking latency at 10 mg/kg, sc after 30 mins by hotplate test; details: route subcutaneous
In short: (§5)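 Male Swiss albino mice (23-30 g) got 1, 5 or 10 mg/kg s.c. or saline. Fore- or hind-paw licking latency on a 52.5 ± 0.1 °C plate was taken before dosing and at 15, 30, 45 and 60 min. Pretest range was 12-18 s (others rejected) with a 45 s cutoff. Each value is the mean of at least 10 mice; mean ± SEM.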

[17] = test system: Mus musculus; assay: Antinociceptive effect in Swiss Albino mouse assessed as licking latency at 1 mg/kg, sc after 45 mins by hotplate test; details: route subcutaneous; in short: as §5
[18] = test system: Mus musculus; assay: Antinociceptive effect in Swiss Albino mouse assessed as licking latency at 10 mg/kg, sc after 45 mins by hotplate test; details: route subcutaneous; in short: as §5
[19] = test system: Mus musculus; assay: as §4; details: route subcutaneous; in short: as §5; remark: listed apart in the source
[20] = test system: Mus musculus; assay: Antinociceptive effect in Swiss Albino mouse assessed as licking latency at 5 mg/kg, sc after 30 mins by hotplate test; details: route subcutaneous; in short: as §5
[21] = test system: Mus musculus; assay: Antinociceptive effect in Swiss Albino mouse assessed as licking latency at 5 mg/kg, sc after 45 mins by hotplate test; details: route subcutaneous; in short: as §5
[22] = test system: Mus musculus; assay: Antinociceptive effect in Swiss Albino mouse assessed as licking latency at 1 mg/kg, sc after 60 mins by hotplate test; details: route subcutaneous; in short: as §5
[23] = test system: Mus musculus; assay: Antinociceptive effect in hemicolinium-3 treated Swiss Albino mouse assessed as licking latency at 10 mg/kg, sc by hotplate test; details: route subcutaneous; in short: as §1
[24] = test system: Mus musculus; assay: Antinociceptive effect in Swiss Albino mouse assessed as licking latency at 1 mg/kg, sc after 15 mins by hotplate test; details: route subcutaneous; in short: as §5
[25] = test system: Mus musculus; assay: Antinociceptive effect in Swiss Albino mouse assessed as licking latency at 1 mg/kg, sc after 30 mins by hotplate test; details: route subcutaneous; in short: as §5
[26] = test system: Mus musculus; assay: Antinociceptive effect in Swiss Albino mouse assessed as licking latency at 5 mg/kg, sc after 60 mins by hotplate test; details: route subcutaneous; in short: as §5
[27] = test system: Mus musculus; assay: Antinociceptive effect in Swiss Albino mouse assessed as licking latency at 10 mg/kg, sc after 60 mins by hotplate test; details: route subcutaneous; in short: as §5
[28] = test system: Mus musculus; assay: Effect on motor coordination in Swiss Albino mouse assessed as number of falls from rotarod at 30 mg/kg after 45 mins relative to CMC; in short: as §3
[29] = test system: Mus musculus; assay: Effect on motor coordination in Swiss Albino mouse assessed as number of falls from rotarod at 30 mg/kg after 30 mins relative to CMC; in short: as §3
[30] = test system: Mus musculus; assay: Effect on motor coordination in Swiss Albino mouse assessed as number of falls from rotarod at 30 mg/kg after 15 mins relative to CMC; in short: as §3
[31] = test system: Mus musculus; assay: Antinociceptive effect in Swiss Albino mouse assessed as licking latency at 20 mg/kg, sc after 15 mins by hotplate test; details: route subcutaneous; in short: as §2
[32] = test system: Mus musculus; assay: Antinociceptive effect in Swiss Albino mouse assessed as licking latency at 40 mg/kg, sc after 15 mins by hotplate test; details: route subcutaneous; in short: as §2
[33] = test system: Mus musculus; assay: Antinociceptive effect in hemicolinium-3 treated Swiss Albino mouse assessed as licking latency at 50 mg/kg, sc by hotplate test; details: route subcutaneous; in short: as §1

With `Cc1cc(Cl)ccc1NC(=O)[C@H](C)N` the Activity [1] was 20.5 s, the ED50 [2] was 41.3 mg/kg and the Activity [3] was 21.1 s.

With `Cc1cc(Cl)ccc1NC(=O)[C@@H](C)N` the Activity [1] was 25 s, the Activity [4] was 1.5 and the Activity [5] was 0.8. For the same compound, the ED50 [2] was 39.2 mg/kg, the Activity [3] was 25.5 s and the Activity [6] was 1.1.

For `C[C@H](N)C(=O)Nc1ccc(Cl)cc1`, the Activity [7] was 15.8 s.

With `C[C@@H](N)C(=O)Nc1ccc(Cl)cc1` the Activity [7] was 17.3 s.

In the case of `Cc1cc(Cl)cc(C)c1NC(=O)[C@@H](C)N`, the ED50 [2] is reported as 17.8 mg/kg, the Activity [8] is reported as 23.7 s and the Activity [9] is reported as 23.2 s.

With `Cc1ccccc1NC(=O)[C@H](C)N` the Activity [10] was 16.2 s.

`Cc1cc(Cl)cc(C)c1NC(=O)[C@H](N)C(C)C` showed an Activity [3] of 17 s.

`Cc1ccccc1NC(=O)[C@@H](C)N` showed an Activity [11] of 17.1 s.

Compound `Cc1cccc(C)c1NC(=O)[C@@H](N)CC(C)C` has an Activity [11] of 21.3 s, an ED50 [2] of 6.8 mg/kg and an Activity [12] of 20.7 s.

Work on `Cc1cccc(C)c1N(C)C(=O)[C@@H](N)C(C)C` yielded an Activity [11] of 13.6 s.

Work on `Cc1cccc(C)c1NC(=S)[C@H](C)N` yielded an Activity [3] of 18.6 s.

`Cc1cccc(C)c1NC(=S)[C@@H](C)N` showed an Activity [3] of 18.8 s.

Work on `Cc1cc(Cl)cc(C)c1NC(=O)[C@@H](N)C(C)C` yielded an Activity [3] of 17.2 s.

With `Cc1cccc(C)c1NC(=O)[C@H](N)CC(C)C` the Activity [13] was 0.8, the Activity [11] was 20.7 s and the ED50 [2] was 6.6 mg/kg. The Activity [14] was 2.2, the Activity [15] was 1.5 and the Activity [12] was 23.9 s.

For `Cc1cccc(C)c1NC(=O)[C@H](N)C(C)C`, the Activity [16] was 23.6 s, the Activity [17] was 15.3 s and the Activity [13] was 0.9. The Activity [18] was 18.5 s, the Activity [19] was 23.7 s and the Activity [20] was 20.6 s. It also gave an Activity [11] of 30.3 s, an Activity [21] of 17.1 s and an ED50 [2] of 5.7 mg/kg. For the same compound, the Activity [22] was 14.5 s, the Activity [23] was 17.5 s and the Activity [24] was 16.5 s. The Activity [25] was 17.2 s, the Activity [14] was 2.3 and the Activity [15] was 1.2. For the same compound, the Activity [26] was 14.9 s, the Activity [27] was 15.1 s and the Activity [12] was 16.9 s.

Compound `Cc1cc(Cl)cc(C)c1NC(=O)[C@H](C)N` has an Activity [28] of 1, an ED50 [2] of 25.5 mg/kg and an Activity [29] of 1.2. The Activity [30] was 1.4, the Activity [8] was 26.6 s and the Activity [9] was 25.1 s.

Compound `Cc1cccc(C)c1N(C)C(=O)[C@H](N)C(C)C` has an Activity [31] of 13.6 s.

With `Cc1cc(Cl)ccc1NC(=O)[C@@H](N)C(C)C` the ED50 [2] was 25.9 mg/kg and the Activity [32] was 19.9 s.

`Cc1cc(Cl)ccc1NC(=O)[C@H](N)C(C)C` showed an Activity [28] of 0.8, an ED50 [2] of 19.6 mg/kg and an Activity [29] of 1.3. It also gave an Activity [30] of 1.5, an Activity [8] of 26.4 s and an Activity [9] of 27.9 s.

`Cc1cccc(C)c1NC(=O)[C@@H](N)C(C)C` showed an Activity [11] of 15.8 s.

Compound `Cc1cccc(C)c1NC(=O)[C@@H](C)N` [(R)-TOCAINIDE] has an Activity [1] of 17.5 s, an Activity [4] of 1.7 and an Activity [33] of 18.6 s. For the same compound, the Activity [5] was 0.9, the ED50 [2] was 33.6 mg/kg and the Activity [3] was 26.5 s. It also gave an Activity [6] of 1.4.

Compound `Cc1cccc(C)c1NC(=O)[C@H](C)N` [S-TOCAINIDE] has an Activity [3] of 14.3 s.
